Reference: ChEMBL document CHEMBL3414463, “Discovery of potent and selective 8-fluorotriazolopyridine c-Met inhibitors” (J Med Chem, 2015)

Experiments:
[1] = biological target: T1, Hepatocyte growth factor receptor (Homo sapiens, UniProt P08581); assay: Inhibition of HGF-stimulated c-Met autophosphorylation in serum starved human PC3 cells pre-incubated for 1 hr followed by human recombinant HGF stimulation for 10 mins by quantitative electrochemiluminescence immunoassay; format: cell-based, PC-3
T1 sequence (P08581 whole entry): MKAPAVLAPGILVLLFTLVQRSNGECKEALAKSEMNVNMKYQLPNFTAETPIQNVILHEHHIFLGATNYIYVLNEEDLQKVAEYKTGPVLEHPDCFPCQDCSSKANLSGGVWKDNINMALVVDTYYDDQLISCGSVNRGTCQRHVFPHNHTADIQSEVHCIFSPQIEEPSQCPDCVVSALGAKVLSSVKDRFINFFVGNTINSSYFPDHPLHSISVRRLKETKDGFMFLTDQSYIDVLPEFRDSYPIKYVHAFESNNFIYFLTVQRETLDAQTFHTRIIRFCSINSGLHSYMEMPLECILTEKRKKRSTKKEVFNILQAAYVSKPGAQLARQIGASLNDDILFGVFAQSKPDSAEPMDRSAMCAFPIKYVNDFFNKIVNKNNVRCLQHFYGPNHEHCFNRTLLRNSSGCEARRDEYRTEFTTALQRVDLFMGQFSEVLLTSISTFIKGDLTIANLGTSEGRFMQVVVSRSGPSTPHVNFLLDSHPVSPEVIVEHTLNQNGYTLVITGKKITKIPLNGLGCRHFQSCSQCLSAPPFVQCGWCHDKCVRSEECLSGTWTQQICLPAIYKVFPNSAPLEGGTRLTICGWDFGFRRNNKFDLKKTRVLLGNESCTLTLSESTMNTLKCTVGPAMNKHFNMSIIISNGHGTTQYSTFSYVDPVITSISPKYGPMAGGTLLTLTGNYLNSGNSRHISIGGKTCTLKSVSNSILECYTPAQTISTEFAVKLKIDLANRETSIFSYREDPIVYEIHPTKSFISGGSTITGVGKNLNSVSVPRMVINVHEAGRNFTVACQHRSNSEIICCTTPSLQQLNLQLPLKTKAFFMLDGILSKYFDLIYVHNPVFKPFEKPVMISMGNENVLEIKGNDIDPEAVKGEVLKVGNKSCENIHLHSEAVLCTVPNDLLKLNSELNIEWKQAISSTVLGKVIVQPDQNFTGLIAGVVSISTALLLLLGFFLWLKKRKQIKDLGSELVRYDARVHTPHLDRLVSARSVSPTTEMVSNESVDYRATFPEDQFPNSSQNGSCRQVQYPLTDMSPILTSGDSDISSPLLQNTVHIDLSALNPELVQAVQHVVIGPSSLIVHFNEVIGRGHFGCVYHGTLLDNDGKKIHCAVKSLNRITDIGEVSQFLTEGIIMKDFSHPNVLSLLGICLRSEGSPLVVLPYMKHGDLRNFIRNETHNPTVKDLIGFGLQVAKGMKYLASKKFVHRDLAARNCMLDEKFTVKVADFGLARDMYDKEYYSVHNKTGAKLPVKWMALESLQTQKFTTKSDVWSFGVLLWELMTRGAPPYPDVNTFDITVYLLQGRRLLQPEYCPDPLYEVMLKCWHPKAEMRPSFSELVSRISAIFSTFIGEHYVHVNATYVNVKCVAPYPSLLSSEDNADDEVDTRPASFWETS
In short: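 Serum-starved PC-3 cells (plated in high-glucose DMEM/10% FBS, then 16 h in low-glucose DMEM with 0.1% BSA) were treated with a 10-point inhibitor dilution for 1 h at 37 °C. Cells were then stimulated with 200 ng/mL recombinant human HGF for 10 min and lysed. Phospho-c-Met was captured with biotinylated anti-c-Met and 4G10 by electrochemiluminescence. IC50, n ≥ 2.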

[2] = Oral bioavailability in Sprague-Dawley rat at 2 mg/kg; format: ADME, organism-based; details: in vivo
In short: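 Male Sprague-Dawley rats given 2.0 mg/kg orally in 2% (w/v) hydroxypropylmethylcellulose, 1% (w/v) Tween 80 in water, pH 2.2 (adjusted with HCl or MSA). Some inhibitors instead used 10% (v/v) dimethylacetamide in the same vehicle.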

[3] = biological target: T1, Hepatocyte growth factor receptor; assay: Inhibition of recombinant c-Met kinase domain (unknown origin) incubated for 30 mins using gastrin peptide substrate by HTRF assay
[4] = Volume of distribution at steady state in Sprague-Dawley rat at 0.25 mg/kg, iv; format: ADME, organism-based; design: dose 0.25 mg/kg, route intravenous; details: in vivo, read-out: Vdss
In short: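 Male Sprague-Dawley rats were given a single IV dose of 0.25 mg/kg. The vehicle was DMSO, or for some compounds 20% (w/v) hydroxypropyl β-cyclodextrin in water adjusted to pH 3.5 with MSA. NC marks cases where the terminal disposition rate constant could not be characterized for lack of slope.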

[5] = Half life in Sprague-Dawley rat at 0.25 mg/kg, iv; format: ADME, organism-based; design: dose 0.25 mg/kg, route intravenous; details: in vivo
[6] = Clearance in Sprague-Dawley rat at 0.25 mg/kg, iv; format: ADME, organism-based; design: dose 0.25 mg/kg, route intravenous; details: Sprague-Dawley, in vivo
[7] = AUC (0 to infinity) in Sprague-Dawley rat at 0.25 mg/kg, iv; format: ADME, organism-based, Plasma; design: dose 0.25 mg/kg, route intravenous, time infinity; details: Sprague-Dawley, plasma
Cytochrome P450 3A4 = Cytochrome P450 3A4 (Homo sapiens, UniProt P08684); assay: Inhibition of CYP3A4 (unknown origin); format: ADME
Cytochrome P450 3A4, sequence (P08684 whole entry): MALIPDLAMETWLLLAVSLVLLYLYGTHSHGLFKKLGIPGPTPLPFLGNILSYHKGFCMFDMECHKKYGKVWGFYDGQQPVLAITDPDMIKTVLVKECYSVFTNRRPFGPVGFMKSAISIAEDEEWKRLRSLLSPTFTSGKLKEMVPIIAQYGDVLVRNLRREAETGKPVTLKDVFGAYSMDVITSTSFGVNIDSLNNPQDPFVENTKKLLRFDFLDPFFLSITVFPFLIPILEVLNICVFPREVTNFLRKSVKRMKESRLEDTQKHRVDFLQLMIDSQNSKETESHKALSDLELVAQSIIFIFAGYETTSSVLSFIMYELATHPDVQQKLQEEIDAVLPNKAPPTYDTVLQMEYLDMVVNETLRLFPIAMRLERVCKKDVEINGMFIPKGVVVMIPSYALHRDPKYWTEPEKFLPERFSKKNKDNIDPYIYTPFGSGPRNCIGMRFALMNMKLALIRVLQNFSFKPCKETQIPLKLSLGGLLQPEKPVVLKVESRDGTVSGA

Cytochrome P450 2D6 = Cytochrome P450 2D6 (Homo sapiens, UniProt P10635); assay: Inhibition of CYP2D6 (unknown origin); format: ADME
Cytochrome P450 2D6, sequence (P10635 whole entry): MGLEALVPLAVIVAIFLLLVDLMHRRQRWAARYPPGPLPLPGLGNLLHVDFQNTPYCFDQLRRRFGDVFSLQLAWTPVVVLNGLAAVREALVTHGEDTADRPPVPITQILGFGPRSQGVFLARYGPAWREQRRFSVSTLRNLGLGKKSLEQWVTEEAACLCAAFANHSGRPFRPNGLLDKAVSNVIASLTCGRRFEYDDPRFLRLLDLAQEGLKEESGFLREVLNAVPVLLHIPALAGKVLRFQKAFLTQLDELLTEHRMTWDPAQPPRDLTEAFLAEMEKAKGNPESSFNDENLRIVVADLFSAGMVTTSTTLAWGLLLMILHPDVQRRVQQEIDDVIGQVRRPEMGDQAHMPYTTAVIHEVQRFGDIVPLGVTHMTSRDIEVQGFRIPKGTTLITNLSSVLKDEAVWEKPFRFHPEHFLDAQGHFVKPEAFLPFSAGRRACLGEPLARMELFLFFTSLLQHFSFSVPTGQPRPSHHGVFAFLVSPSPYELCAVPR

Liver microsome [8] = assay: Stability in rat liver microsomes assessed as compound turnover rate; format: ADME
Liver microsome [9] = assay: Stability in human liver microsomes assessed as compound turnover rate; format: ADME
Liver microsome [10] = assay: Drug level in dog liver microsomes treated with 5-(8-Fluoro-3-(1-(3-methoxyquinolin-6-yl)ethyl)[1,2,4]-triazolo[4,3-a]pyridin-6-yl)-3-methylisoxazole assessed as compound formation in presence of NADPH by LC-MS/MS method; format: ADME, Canis lupus familiaris
In short: (§1)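 Compound incubated with NADPH in mouse, rat, dog, monkey or human liver microsomes. Metabolites were identified by accurate mass spectrometry and MS/MS, and selected ion chromatograms were used to build metabolite profiles.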

[11] = Drug level in mouse liver microsomes treated with 5-(8-Fluoro-3-(1-(3-methoxyquinolin-6-yl)ethyl)[1,2,4]-triazolo[4,3-a]pyridin-6-yl)-3-methylisoxazole assessed as compound formation in presence of NADPH by LC-MS/MS method; format: ADME; in short: as §1
Liver microsome [12] = assay: Drug level in rat liver microsomes treated with 5-(8-Fluoro-3-(1-(3-methoxyquinolin-6-yl)ethyl)[1,2,4]-triazolo[4,3-a]pyridin-6-yl)-3-methylisoxazole assessed as compound formation in presence of NADPH by LC-MS/MS method; format: ADME; in short: as §1

Structure (SMILES) | IC50 [1] [nM] | bioavailability [2] [%] | IC50 [3] [nM] | Vd [4] [L/kg] | half-life [5] [h] | clearance [6] [mL/min/kg] | AUC(0-inf) [7] [µM·h] | other results
Cc1cc(-c2cc(F)c3nnc([C@](C)(F)c4ccc5ncccc5c4)n3c2)sn1 | 6 | 27 | 5 | 1.07 | 0.72 | 30.2 | 0.37 | –
COc1ccc2c(OCc3nnc4ccc(-c5ccccc5)cn34)ccnc2c1 | – | – | 31 | – | – | – | – | –
COc1ccc2c(OCc3nnc4c(F)cc(-c5ccccc5)cn34)ccnc2c1 | – | – | 7 | – | – | – | – | –
c1ccc(-c2ccc3nnc(Cc4ccc5ncccc5c4)n3c2)cc1 | – | – | 210 | – | – | – | – | –
Fc1cc(-c2ccccc2)cn2c(Cc3ccc4ncccc4c3)nnc12 | – | – | 60 | – | – | – | – | –
Fc1cc(-c2ccccc2)cn2c(C(F)(F)c3ccc4ncccc4c3)nnc12 | – | – | 23 | – | – | – | – | –
Fc1cc(-c2ccccn2)cn2c(C(F)(F)c3ccc4ncccc4c3)nnc12 | 32 | – | 12 | – | – | – | – | inhibition (INH) (Cytochrome P450 3A4): Not Active; inhibition (INH) (Cytochrome P450 2D6): Not Active
Cc1cc(-c2cc(F)c3nnc(C(F)(F)c4ccc5ncccc5c4)n3c2)on1 | 9 | 62 | 9 | 0.13 | 2.5 | 0.667 | 18.5 | inhibition (INH) (Cytochrome P450 3A4): Not Active; inhibition (INH) (Cytochrome P450 2D6): Not Active
Cc1ncc(-c2cc(F)c3nnc(C(F)(F)c4ccc5ncccc5c4)n3c2)s1 | 35 | – | 11 | – | – | – | – | inhibition (INH) (Cytochrome P450 3A4): Not Active; inhibition (INH) (Cytochrome P450 2D6): Not Active
Fc1cc(-c2cscn2)cn2c(C(F)(F)c3ccc4ncccc4c3)nnc12 | 7 | 110 | 4 | 0.39 | 0.3 | 27.8 | 0.38 | inhibition (INH) (Cytochrome P450 3A4): Not Active; inhibition (INH) (Cytochrome P450 2D6): Not Active
Cn1cc(-c2cc(F)c3nnc(C(F)(F)c4ccc5ncccc5c4)n3c2)cn1 | 15 | 110 | 22 | 0.13 | 6.6 | 0.167 | 44.4 | inhibition (INH) (Cytochrome P450 3A4): Not Active; inhibition (INH) (Cytochrome P450 2D6): Not Active
Fc1cc(-c2cnn(C3CC3)c2)cn2c(C(F)(F)c3ccc4ncccc4c3)nnc12 | 25 | 40 | 24 | 0.09 | 4.4 | 0.167 | 42.6 | inhibition (INH) (Cytochrome P450 3A4): Not Active; inhibition (INH) (Cytochrome P450 2D6): Not Active
Cn1cc(-c2cc(F)c3nnc(Cc4ccc5ncccc5c4)n3c2)cn1 | – | – | 18 | – | – | – | – | –
COc1cnc2ccc(Cc3nnc4c(F)cc(-c5cnn(C)c5)cn34)cc2c1 | – | – | 11 | – | – | – | – | –
Cn1cc(-c2cc(F)c3nnc(Cc4ccc5ncc(O)cc5c4)n3c2)cn1 | – | – | 51 | – | – | – | – | –
Cn1cc(-c2cc(F)c3nnc(Cc4ccc5nccnc5c4)n3c2)cn1 | – | – | 182 | – | – | – | – | –
CC(=O)Nc1nc2ccc(Cc3nnc4c(F)cc(-c5cnn(C)c5)cn34)cc2s1 | – | – | 67 | – | – | – | – | –

Structure (SMILES) | IC50 [1] [nM] | bioavailability [2] [%] | IC50 [3] [nM] | Vd [4] [L/kg] | half-life [5] [h] | clearance [6] [mL/min/kg] | AUC(0-inf) [7] [µM·h] | other results
Cn1cc(-c2cc(F)c3nnc(Cc4ccc5nc(N)sc5c4)n3c2)cn1 | – | – | 52 | – | – | – | – | –
COc1cnc2ccc(C(F)(F)c3nnc4c(F)cc(-c5cc(C)no5)cn34)cc2c1 | 8 | 35 | 3 | 0.09 | – | < 0.167 | 101 | inhibition (INH) (Cytochrome P450 3A4): Not Active; inhibition (INH) (Cytochrome P450 2D6): Not Active; Stability (Liver microsome [8]): Stable; Stability (Liver microsome [9]): Stable
COc1cnc2ccc(C(F)(F)c3nnc4c(F)cc(-c5cscn5)cn34)cc2c1 | 7 | 9 | 2 | 0.18 | 1.5 | 1.5 | 6.5 | inhibition (INH) (Cytochrome P450 3A4): Not Active; inhibition (INH) (Cytochrome P450 2D6): Not Active; Stability (Liver microsome [8]): Stable; Stability (Liver microsome [9]): Stable
Cc1cc(-c2cc(F)c3nnc([C@@](C)(F)c4ccc5ncccc5c4)n3c2)sn1 | – | – | 780 | – | – | – | – | –
COc1cnc2ccc([C@@](C)(F)c3nnc4c(F)cc(-c5cc(C)ns5)cn34)cc2c1 | 4 | 10 | 5 | 1.25 | 1.1 | 22.2 | 0.52 | –
COc1cnc2ccc([C@@](C)(F)c3nnc4c(F)cc(-c5cc(C)no5)cn34)cc2c1 | 3 | 38 | 2 | 0.79 | 2.7 | 4.17 | 2.4 | –
COc1cnc2ccc([C@@](C)(F)c3nnc4c(F)cc(-c5cnn(C)c5)cn34)cc2c1 | 7 | 27 | 5 | 0.64 | 2.2 | 4.5 | 2.5 | –
Cc1cc(-c2cc(F)c3nnc([C@@H](C)c4ccc5ncccc5c4)n3c2)sn1 | 12 | – | 7 | 0.38 | 0.33 | 25.5 | 0.44 | –
COc1cnc2ccc([C@H](C)c3nnc4c(F)cc(-c5cc(C)ns5)cn34)cc2c1 | 22 | – | 9 | – | 2.8 | – | 10.5 | –
COc1cnc2ccc([C@H](C)c3nnc4c(F)cc(-c5cn(C)cn5)cn34)cc2c1 | 4 | 27 | 1 | 0.37 | 1.3 | 4.33 | 2.7 | –
COc1cnc2ccc([C@H](C)c3nnc4c(F)cc(-c5cnn(C)c5)cn34)cc2c1 | 15 | 13 | 2 | 0.25 | 1.8 | 2.33 | 4.5 | –
COc1cnc2ccc([C@@H](C)c3nnc4c(F)cc(-c5cc(C)no5)cn34)cc2c1 | – | – | 370 | – | – | – | – | –
Cc1cc(-c2cc(F)c3nnc(C(C)(C)c4ccc5ncc(O)cc5c4)n3c2)on1 | – | – | > 400 | – | – | – | – | –
COc1cnc2ccc(C3(c4nnc5c(F)cc(-c6cc(C)no6)cn45)CC3)cc2c1 | – | – | 93 | – | – | – | – | –
CC[C@@H](c1ccc2ncc(OC)cc2c1)c1nnc2c(F)cc(-c3cc(C)no3)cn12 | 67 | – | 28 | – | – | – | – | –
Cc1cc(-c2cc(F)c3nnc([C@@H](C)c4ccc5ncc(O)cc5c4)n3c2)on1 | – | – | – | – | – | – | – | Drug metabolism (Liver microsome [10]): metabolite_detected; Drug metabolism [11]: metabolite_detected; Drug metabolism (Liver microsome [12]): metabolite_detected
